Data from ChEMBL document CHEMBL1773035, “SHAFTS: a hybrid approach for 3D molecular similarity calculation. 2. Prospective case study in the discovery of diverse p90 ribosomal S6 protein kinase 2 inhibitors to suppress cell migration” (J Med Chem, 2011).
pIC50: −log10 of the molar value.

Legend:
[1] = target: Mitogen-activated protein kinase 1 (Homo sapiens) (UniProt P28482); assay: Inhibition of ERK2 at 1 uM
[2] = target: Mitogen-activated protein kinase 8 (Homo sapiens) (UniProt P45983); assay: Inhibition of JNK1 at 1 uM
[3] = target: Mitogen-activated protein kinase 14 (Homo sapiens) (UniProt Q16539); assay: Inhibition of p38alpha at 1 uM
Sequence of Mitogen-activated protein kinase 14 (Homo sapiens) (Q16539 whole entry): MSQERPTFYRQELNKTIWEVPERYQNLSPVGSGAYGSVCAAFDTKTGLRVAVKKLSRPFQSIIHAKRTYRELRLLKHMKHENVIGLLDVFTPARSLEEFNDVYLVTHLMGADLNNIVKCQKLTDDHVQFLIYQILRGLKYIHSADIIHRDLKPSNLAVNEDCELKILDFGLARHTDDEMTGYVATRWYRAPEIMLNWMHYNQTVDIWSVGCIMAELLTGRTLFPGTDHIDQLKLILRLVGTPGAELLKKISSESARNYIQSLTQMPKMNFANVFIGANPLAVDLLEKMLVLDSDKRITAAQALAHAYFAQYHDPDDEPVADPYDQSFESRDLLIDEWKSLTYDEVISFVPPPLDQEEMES

[4] = target: Ribosomal protein S6 kinase beta-1 (Homo sapiens) (UniProt P23443); assay: Inhibition of p70S6K at 1 uM
Sequence of Ribosomal protein S6 kinase beta-1 (Homo sapiens) (P23443 whole entry, looked up): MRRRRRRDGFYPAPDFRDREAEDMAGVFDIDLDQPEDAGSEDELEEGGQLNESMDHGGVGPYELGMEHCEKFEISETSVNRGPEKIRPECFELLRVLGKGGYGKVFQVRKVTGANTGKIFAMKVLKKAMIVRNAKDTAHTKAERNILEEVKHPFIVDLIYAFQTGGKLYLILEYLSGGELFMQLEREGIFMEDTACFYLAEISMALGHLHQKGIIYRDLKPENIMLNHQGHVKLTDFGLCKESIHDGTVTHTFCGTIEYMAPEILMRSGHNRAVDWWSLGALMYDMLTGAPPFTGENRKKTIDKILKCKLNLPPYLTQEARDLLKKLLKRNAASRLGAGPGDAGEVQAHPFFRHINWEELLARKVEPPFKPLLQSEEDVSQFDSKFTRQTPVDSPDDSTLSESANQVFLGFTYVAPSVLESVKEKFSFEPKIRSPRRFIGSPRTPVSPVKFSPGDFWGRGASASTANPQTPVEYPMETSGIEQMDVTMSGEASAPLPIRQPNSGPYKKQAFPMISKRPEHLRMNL

[5] = target: Protein kinase C alpha type (Homo sapiens) (UniProt P17252); assay: Inhibition of PKCalpha at 1 uM
HCT-116 [6] = assay: Antiproliferative activity against human HCT116 cells over expressing RSK2 at 10 uM after 48 hrs by MTT assay; format: functional; conditions: HCT-116, 48 h
HCT-116 [7] = assay: Antiproliferative activity against human HCT116 cells over expressing RSK2 after 48 hrs by MTT assay; format: functional, cell-based; conditions: HCT-116, 48 h
Procedure, shortened: (§1)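 Formazan dissolved in DMSO, absorbance read at 570 nm. Inhibition = (1 − A570 compound/A570 control)×100. Screening concentration 100 μM (control 10 μM). IC50 from curves, ≥3 independent tests, attempted when inhibition at 100 μM exceeded 40%.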

MCF7 [8] = assay: Antiproliferative activity against human MCF7 cells over expressing RSK2 at 10 uM after 48 hrs by MTT assay; format: functional; conditions: MCF7, 48 h
MCF7 [9] = assay: Antiproliferative activity against human MCF7 cells over expressing RSK2 after 48 hrs by MTT assay; format: functional, cell-based; conditions: MCF7, 48 h; procedure, shortened: as §1
MDA-MB-231 [10] = assay: Antiproliferative activity against human MDA-MB-231 cells over expressing RSK2 at 10 uM after 48 hrs by MTT assay; format: functional; conditions: MDA-MB-231, 48 h
MDA-MB-231 [11] = assay: Antiproliferative activity against human MDA-MB-231 cells over expressing RSK2 after 48 hrs by MTT assay; format: functional, cell-based; conditions: MDA-MB-231, 48 h; procedure, shortened: as §1
[12] = target: T1, Ribosomal protein S6 kinase alpha-3 (Homo sapiens, UniProt P51812); assay: Inhibition of RSK2 after 60 mins
T1 sequence (P51812 whole entry): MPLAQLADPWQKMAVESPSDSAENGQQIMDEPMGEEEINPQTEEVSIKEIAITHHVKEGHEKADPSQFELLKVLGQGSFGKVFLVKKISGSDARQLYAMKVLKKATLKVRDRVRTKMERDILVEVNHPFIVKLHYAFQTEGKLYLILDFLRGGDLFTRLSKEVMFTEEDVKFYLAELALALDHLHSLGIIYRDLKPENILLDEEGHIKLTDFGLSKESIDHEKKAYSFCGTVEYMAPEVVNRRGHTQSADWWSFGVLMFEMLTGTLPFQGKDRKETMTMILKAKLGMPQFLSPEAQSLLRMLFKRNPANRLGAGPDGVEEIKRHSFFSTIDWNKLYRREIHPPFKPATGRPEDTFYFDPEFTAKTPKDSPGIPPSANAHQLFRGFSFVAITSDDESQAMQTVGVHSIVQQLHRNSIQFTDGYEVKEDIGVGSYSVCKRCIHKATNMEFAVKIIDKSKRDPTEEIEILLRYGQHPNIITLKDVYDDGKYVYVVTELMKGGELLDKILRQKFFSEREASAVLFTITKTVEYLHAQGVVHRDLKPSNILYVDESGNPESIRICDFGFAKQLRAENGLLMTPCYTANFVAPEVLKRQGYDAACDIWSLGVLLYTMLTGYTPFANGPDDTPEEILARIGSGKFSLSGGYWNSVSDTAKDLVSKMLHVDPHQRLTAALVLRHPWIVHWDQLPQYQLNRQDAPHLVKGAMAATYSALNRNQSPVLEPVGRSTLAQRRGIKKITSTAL
Procedure, shortened: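 Recombinant RSK2 (20 ng) preincubated 20 min at room temperature with compound in HEPES pH 7.4 buffer (MgCl2, EGTA, Tween 20, BGG) with 25 μM S6 peptide; started with ATP (10 μM final), 60 min at room temperature. ADP Quest fluorescence read at ex 530/em 590 nm. IC50 from curves of ≥3 independent tests, measured when inhibition at 10 μM exceeded 30%.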

[13] = target: Vascular endothelial growth factor receptor 1 (Homo sapiens) (UniProt P17948); assay: Inhibition of Flt1 at 10 uM by ELISA based method
Procedure, shortened: (§2)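 Tyrosine kinase profiling by ELISA-based method, ATP at Km for each enzyme; percent inhibition at 10 μM, mean of at least two independent tests.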

[14] = target: Vascular endothelial growth factor receptor 2 (Homo sapiens) (UniProt P35968); assay: Inhibition of KDR at 10 uM by ELISA based method; procedure, shortened: as §2
[15] = target: Mast/stem cell growth factor receptor Kit (Homo sapiens) (UniProt P10721); assay: Inhibition of c-Kit at 10 uM by ELISA based method; procedure, shortened: as §2
[16] = target: Platelet-derived growth factor receptor alpha (Homo sapiens) (UniProt P16234); assay: Inhibition of PDGFRalpha at 10 uM by ELISA based method; procedure, shortened: as §2
[17] = target: Platelet-derived growth factor receptor beta (Homo sapiens) (UniProt P09619); assay: Inhibition of PDGFRbeta at 10 uM by ELISA based method; procedure, shortened: as §2
[18] = target: Proto-oncogene tyrosine-protein kinase receptor Ret (Homo sapiens) (UniProt P07949); assay: Inhibition of RET at 10 uM by ELISA based method; procedure, shortened: as §2
[19] = target: Epidermal growth factor receptor (Homo sapiens) (UniProt P00533); assay: Inhibition of EGFR at 10 uM by ELISA based method; procedure, shortened: as §2
Sequence of Epidermal growth factor receptor (Homo sapiens) (P00533 whole entry): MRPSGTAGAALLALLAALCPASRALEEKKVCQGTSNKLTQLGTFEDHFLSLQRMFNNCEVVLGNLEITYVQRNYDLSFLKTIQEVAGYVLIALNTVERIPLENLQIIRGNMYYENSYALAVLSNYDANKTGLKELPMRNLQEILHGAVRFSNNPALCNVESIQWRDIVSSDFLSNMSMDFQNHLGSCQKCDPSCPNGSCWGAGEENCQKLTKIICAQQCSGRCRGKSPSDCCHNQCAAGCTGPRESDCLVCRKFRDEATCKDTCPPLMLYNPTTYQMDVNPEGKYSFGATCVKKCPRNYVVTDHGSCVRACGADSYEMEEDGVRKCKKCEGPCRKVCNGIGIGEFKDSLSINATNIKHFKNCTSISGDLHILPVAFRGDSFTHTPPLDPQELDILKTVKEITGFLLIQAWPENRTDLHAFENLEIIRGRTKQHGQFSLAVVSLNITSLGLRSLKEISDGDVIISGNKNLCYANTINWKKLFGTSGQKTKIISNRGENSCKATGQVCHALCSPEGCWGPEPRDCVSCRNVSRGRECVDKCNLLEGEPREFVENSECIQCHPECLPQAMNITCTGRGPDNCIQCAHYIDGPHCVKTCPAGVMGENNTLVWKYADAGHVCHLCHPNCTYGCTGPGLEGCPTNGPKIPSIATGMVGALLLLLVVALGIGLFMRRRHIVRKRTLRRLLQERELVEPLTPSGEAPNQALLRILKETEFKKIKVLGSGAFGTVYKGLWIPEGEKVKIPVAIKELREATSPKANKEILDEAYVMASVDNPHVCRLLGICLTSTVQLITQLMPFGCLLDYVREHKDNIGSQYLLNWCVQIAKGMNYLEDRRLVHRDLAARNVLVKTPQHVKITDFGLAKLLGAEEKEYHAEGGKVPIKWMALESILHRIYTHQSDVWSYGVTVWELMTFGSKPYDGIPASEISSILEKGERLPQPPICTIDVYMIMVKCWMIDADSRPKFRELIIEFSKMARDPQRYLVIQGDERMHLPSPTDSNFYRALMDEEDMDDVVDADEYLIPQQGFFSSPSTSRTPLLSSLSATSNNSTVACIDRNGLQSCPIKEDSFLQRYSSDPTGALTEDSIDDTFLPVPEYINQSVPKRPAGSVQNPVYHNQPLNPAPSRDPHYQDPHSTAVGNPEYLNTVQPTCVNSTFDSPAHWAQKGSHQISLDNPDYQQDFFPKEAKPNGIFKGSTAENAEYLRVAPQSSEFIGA

[20] = target: Proto-oncogene tyrosine-protein kinase Src (Homo sapiens) (UniProt P12931); assay: Inhibition of c-Src at 10 uM by ELISA based method; procedure, shortened: as §2
Sequence of Proto-oncogene tyrosine-protein kinase Src (Homo sapiens) (P12931 2-536 limits assumed): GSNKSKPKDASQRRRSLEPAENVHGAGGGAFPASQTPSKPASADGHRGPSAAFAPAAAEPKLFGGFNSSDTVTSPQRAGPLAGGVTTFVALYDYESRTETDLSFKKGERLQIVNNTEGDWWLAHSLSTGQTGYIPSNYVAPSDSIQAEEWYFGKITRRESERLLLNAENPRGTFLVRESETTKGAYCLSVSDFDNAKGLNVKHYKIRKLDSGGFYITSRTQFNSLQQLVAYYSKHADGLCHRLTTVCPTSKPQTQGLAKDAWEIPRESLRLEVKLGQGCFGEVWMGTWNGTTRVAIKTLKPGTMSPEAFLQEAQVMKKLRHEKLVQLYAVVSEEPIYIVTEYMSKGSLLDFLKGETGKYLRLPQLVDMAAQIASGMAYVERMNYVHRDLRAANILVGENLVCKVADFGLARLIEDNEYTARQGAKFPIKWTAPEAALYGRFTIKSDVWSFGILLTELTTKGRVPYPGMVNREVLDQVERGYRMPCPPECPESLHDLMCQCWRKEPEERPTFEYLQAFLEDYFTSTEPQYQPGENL

[21] = target: Tyrosine-protein kinase ABL1 (Homo sapiens) (UniProt P00519); assay: Inhibition of ABL at 10 uM by ELISA based method; procedure, shortened: as §2
[22] = target: Ephrin type-A receptor 2 (Homo sapiens) (UniProt P29317); assay: Inhibition of EPHA2 at 10 uM by ELISA based method; procedure, shortened: as §2
[23] = target: Fibroblast growth factor receptor 1 (Homo sapiens) (UniProt P11362); assay: Inhibition of FGFR1 at 10 uM by ELISA based method; procedure, shortened: as §2
Sequence of Fibroblast growth factor receptor 1 (Homo sapiens) (P11362 22-822 limits assumed): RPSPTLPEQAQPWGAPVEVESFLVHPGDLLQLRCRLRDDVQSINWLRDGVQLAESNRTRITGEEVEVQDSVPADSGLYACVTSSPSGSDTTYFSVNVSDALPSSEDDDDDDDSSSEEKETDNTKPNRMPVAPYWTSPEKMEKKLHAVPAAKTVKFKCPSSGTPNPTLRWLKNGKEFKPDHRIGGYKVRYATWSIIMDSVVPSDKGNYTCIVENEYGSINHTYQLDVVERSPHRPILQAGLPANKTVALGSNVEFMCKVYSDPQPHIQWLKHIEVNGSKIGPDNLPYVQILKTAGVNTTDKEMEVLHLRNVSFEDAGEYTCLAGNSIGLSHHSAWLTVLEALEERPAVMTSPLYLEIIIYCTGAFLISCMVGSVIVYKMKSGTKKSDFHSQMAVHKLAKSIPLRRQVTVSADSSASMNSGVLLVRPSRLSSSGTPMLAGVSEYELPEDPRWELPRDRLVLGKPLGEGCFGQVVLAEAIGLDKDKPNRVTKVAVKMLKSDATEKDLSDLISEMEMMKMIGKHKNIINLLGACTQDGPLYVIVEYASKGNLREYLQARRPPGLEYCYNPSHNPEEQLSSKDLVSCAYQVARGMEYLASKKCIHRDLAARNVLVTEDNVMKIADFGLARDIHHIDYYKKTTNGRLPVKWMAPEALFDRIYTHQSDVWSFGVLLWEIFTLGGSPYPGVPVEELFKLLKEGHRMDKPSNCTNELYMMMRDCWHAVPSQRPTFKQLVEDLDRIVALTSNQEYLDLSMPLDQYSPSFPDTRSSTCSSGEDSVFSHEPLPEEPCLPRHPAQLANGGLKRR

[24] = target: Ribosomal protein S6 kinase alpha-5 (Homo sapiens) (UniProt O75582); conditions: 1 uM
[25] = target: T1, Ribosomal protein S6 kinase alpha-3; conditions: 1 uM
[26] = target: 3-phosphoinositide-dependent protein kinase 1 (Homo sapiens) (UniProt O15530); assay: Inhibition of PDK1 at 1 uM
Sequence of 3-phosphoinositide-dependent protein kinase 1 (Homo sapiens) (O15530 whole entry, looked up): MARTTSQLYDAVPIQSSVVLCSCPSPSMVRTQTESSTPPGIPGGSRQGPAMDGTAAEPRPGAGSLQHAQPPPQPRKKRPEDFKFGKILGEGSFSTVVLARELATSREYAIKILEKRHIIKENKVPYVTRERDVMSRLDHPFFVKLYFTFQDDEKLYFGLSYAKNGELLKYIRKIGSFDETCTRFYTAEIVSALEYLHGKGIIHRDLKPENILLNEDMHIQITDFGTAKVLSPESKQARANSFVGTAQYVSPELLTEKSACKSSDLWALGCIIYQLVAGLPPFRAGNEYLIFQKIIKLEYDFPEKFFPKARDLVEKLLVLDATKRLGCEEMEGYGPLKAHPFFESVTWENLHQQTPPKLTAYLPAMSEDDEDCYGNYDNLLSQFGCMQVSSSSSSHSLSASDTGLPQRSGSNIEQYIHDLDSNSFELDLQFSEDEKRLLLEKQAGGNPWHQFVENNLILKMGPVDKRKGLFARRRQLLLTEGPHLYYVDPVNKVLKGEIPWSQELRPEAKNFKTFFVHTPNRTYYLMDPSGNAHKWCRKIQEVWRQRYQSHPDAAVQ

`Cn1cc(C2=C(c3cn(CCCSC(=N)N)c4ccccc34)C(=O)NC2=O)c2ccccc21` [BISINDOLYLMALEIMIDE IX] gave an inhibition [1] of 3%, an inhibition [2] of 5% and an inhibition [3] of 16%. It also gave an inhibition [4] of 94%, an inhibition [5] of 97% and an inhibition at 10 µM (HCT-116 [6]) of 95.2%. For the same compound, the pIC50 (HCT-116 [7]) was 6.08, the inhibition at 10 µM (MCF7 [8]) was 95.3% and the pIC50 (MCF7 [9]) was 5.71. It also gave an inhibition at 10 µM (MDA-MB-231 [10]) of 97.1%, a pIC50 (MDA-MB-231 [11]) of 5.75 and a pIC50 [12] of 8.00. It also gave an inhibition [13] of 73.2%, an inhibition [14] of 74.4% and an inhibition [15] of 58%. It also gave an inhibition [16] of 32.6%, an inhibition [17] of 32.4% and an inhibition [18] of 71.8%. The inhibition [19] was 36.6%, the inhibition [20] was 37.4% and the inhibition [21] was 37.9%. For the same compound, the inhibition [22] was 70.7%, the inhibition [23] was 61.2% and the inhibition [24] was 98%. It also gave an inhibition [25] of 98% and an inhibition [26] of 16%.
